PAD4 inh = PAD4 (human) enzyme inhibition. AID 485272. recombinant PAD4, RCA probe fluorescence polarization. Q9UM07. inhibition, % at 6.36 µM. 0.41% of 330,000 active;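 active = percent inhibition above a cutoff equal to the mean of all tested compounds plus 3 SD, cut at about 15% in these data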;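 note: 0% = PAD4 with RCA probe and DMSO and 100% = probe without PAD4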
TCR CD3 inh = human TCR-CD3 binding inhibition. TAMRA-labeled TCR probe fluorescence, biochemical. inhibition, % at 9.4 µM. 0.37% of 360,000 active; in the data active = inhibition above about 19%;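 note: recombinant mutant TCR 2C K166C tagged with TAMRA read by polarization; 0% = receptor in buffer alone and 100% = receptor with positive control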
Apaf-1 inh = human Apaf-1 inhibition. inhibition, % at 20 µM. 0.71% of 330,000 active. reconstituted apoptosome caspase-3 activity, DEVD-Rh110 fluorescence. O14727; active = inhibition of at least 40% at 20 µM;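 note: plate controls were DMSO wells for no effect and DEVD-CHO caspase inhibitor wells for full effect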
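Material: biochemical Apaf-1 apoptosome reconstitution. Medium: Hepes buffer, pH 7.5. Also added: cytochrome c activation, bis-DEVD rhodamine 110 substrate. Timing: 30 min compound preincubation, 50 min activation, room temperature. Measured by: rhodamine 110 fluorescence at Ex 480/Em 540 nm.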
TDP2 inh = blocks human TDP2 phosphodiesterase activity. recombinant TDP2, T5PNP hydrolysis, p-nitrophenol absorbance 415 nm. inhibition, % at 12.8 µM. 0.34% of 370,000 active;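 active = inhibition above the mean of all tested compounds plus 3 SD, set per campaign, cut at about 25% in these data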;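 note: 0% = DMSO with enzyme and 100% = buffer with substrate but no TDP2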
Target sequence (O95551 whole entry, looked up): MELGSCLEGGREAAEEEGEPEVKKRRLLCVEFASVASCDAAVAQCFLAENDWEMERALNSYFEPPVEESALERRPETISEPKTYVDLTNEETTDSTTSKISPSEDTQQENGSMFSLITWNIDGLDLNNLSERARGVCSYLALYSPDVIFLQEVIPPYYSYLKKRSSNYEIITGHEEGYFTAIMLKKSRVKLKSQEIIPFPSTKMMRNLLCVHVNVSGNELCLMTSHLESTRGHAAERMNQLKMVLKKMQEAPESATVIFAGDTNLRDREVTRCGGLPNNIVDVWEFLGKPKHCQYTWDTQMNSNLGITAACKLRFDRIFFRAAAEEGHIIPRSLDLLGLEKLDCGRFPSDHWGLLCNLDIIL
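Assay system: Recombinant human TDP2 | Quantity: 120 nM TDP2 per well | Incubation: 2 h at 37 °C | Signal: Epi absorbance | Evaluation: Percent inhibition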
GSTO1 counter = blocks human GSTO1 in RBBP9 counter-screen. P78417. recombinant GSTO1, activity-based probe fluorescence polarization. inhibition, % at 5.96 µM. 1.1% of 300,000 active;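 active = inhibition above the campaign mean inhibition plus 3 SD, cut at about 35% in these data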;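 note: 0% = GSTO1-1 with DMSO and 100% = wells lacking GSTO1-1 enzyme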
Target sequence (P78417 whole entry, looked up): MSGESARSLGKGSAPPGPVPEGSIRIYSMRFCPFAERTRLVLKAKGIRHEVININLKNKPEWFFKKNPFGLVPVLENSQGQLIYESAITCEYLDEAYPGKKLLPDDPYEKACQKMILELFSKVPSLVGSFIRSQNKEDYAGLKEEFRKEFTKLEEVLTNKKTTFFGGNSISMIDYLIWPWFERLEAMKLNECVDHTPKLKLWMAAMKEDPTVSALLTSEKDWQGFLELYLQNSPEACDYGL
SIAE inh = inhibitors of human sialic acid acetylesterase SIAE; 0.69% of 370,000 active; inhibition, % at 9.66 µM; AID 1053197; Q9HAT2; SIAE FP-Rh probe binding, fluorescence polarization;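 active = inhibition above a cutoff: mean of compounds within the control limits plus 3 SD of those, cut at about 17% in these data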;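 note: 0% = plate median of compound wells and 100% = probe without SIAE protein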
An asterisk follows results filed as active. The list is not random: actives were taken first. Their share in the collection is about 2.4%.

`Cc1ccc(NC(=O)N(Cc2ccco2)Cc2cc3cc(C)cc(C)c3nc2Cl)cc1` gave TCR CD3 inh -6, TDP2 inh -5 and SIAE inh -4.
For COc1cc(C(=S)N2CCN(c3ccccc3Cl)CC2)cc(O)c1O the results were PAD4 inh -2, TCR CD3 inh 16, Apaf-1 inh 1, TDP2 inh -6, GSTO1 counter 37* and SIAE inh 2.
CCOc1ccc(NC(=O)CN(C)C(=O)c2ccccc2OCc2cccc(C)c2)cc1OCC was read as PAD4 inh 5, TCR CD3 inh 5, Apaf-1 inh 46*, TDP2 inh 0 and SIAE inh -4.
For CC(C)(C)CN1CCNC[C@H]1Cc1cccc2ccccc12 the results were PAD4 inh -4, TCR CD3 inh 3, Apaf-1 inh 11, TDP2 inh 0, GSTO1 counter 6 and SIAE inh 6.
O=C(N/N=C/c1ccc(N2CCOCC2)s1)c1ccc(O)cc1 was read as TCR CD3 inh -2, TDP2 inh -7 and SIAE inh -1.
For Cc1ccc(S(=O)(=O)NC(=NC(C)C)c2ccccc2)cc1 the results were PAD4 inh -6, TCR CD3 inh -7, Apaf-1 inh -5, TDP2 inh 7, GSTO1 counter 2 and SIAE inh 9.
Screening COc1ccc(CCN2CC(C(=O)Nc3ccc(S(C)(=O)=O)cc3)CC2=O)cc1OC (stereo not drawn) returned PAD4 inh -1, TCR CD3 inh 5, Apaf-1 inh -4, TDP2 inh 0, GSTO1 counter 0 and SIAE inh 2.
CCCCn1c2ccccc2c2nnc(SCC(=O)NC3=NN=C(c4ccccc4)CS3)nc21 was read as PAD4 inh 21*, TCR CD3 inh -5, Apaf-1 inh -69, TDP2 inh -8, GSTO1 counter -9 and SIAE inh -13.
Screening Cc1ccsc1C(=O)Nc1cccc(S(=O)(=O)N(C)C)c1 returned PAD4 inh 3, TCR CD3 inh -3, Apaf-1 inh 1, TDP2 inh -12, GSTO1 counter 2 and SIAE inh 2.
Screening COC(=O)c1c(NC(=O)CN2CCN(c3ccccc3Cl)CC2)sc(C)c1C returned PAD4 inh -1, TCR CD3 inh -4, Apaf-1 inh 16, TDP2 inh -13, GSTO1 counter 37* and SIAE inh -3.
Screening CC(=O)Nc1ccc(S(=O)(=O)N(C)CC(=O)NC2CCCCCCC2)cc1 returned PAD4 inh 2, TCR CD3 inh -7, Apaf-1 inh 0, TDP2 inh 14 and SIAE inh -2.
For COC(=O)CCC(=O)OC1(C)C(=O)C=C2C=C(C3CC3)N(CC(C)C)C=C2C1=O (stereo not drawn) the results were Apaf-1 inh 53*.
Screening CCOc1ccccc1C=C1CCc2ccccc2C1=O returned TCR CD3 inh -2, TDP2 inh -8 and SIAE inh -7.
CC(=O)c1cc(F)c(N2CCN(CCC#N)CC2)cc1C was read as PAD4 inh 2, TCR CD3 inh -3, Apaf-1 inh -456, TDP2 inh -6, GSTO1 counter -5 and SIAE inh 27*.
`Cc1ccc(O)c(Nc2nc(-c3ccccc3)nc3ccccc23)c1` gave PAD4 inh -3, TCR CD3 inh 2, Apaf-1 inh 0, TDP2 inh 11, GSTO1 counter 3 and SIAE inh -2.
For Cc1cccc(C)c1NC(=S)N=Nc1c(O)n(C)c2ccc(S(=O)(=O)N3CCOCC3)cc12 the results were PAD4 inh -4, TCR CD3 inh -3, Apaf-1 inh 10, TDP2 inh 13, GSTO1 counter 1 and SIAE inh 3.
Screening NC(=O)c1c(NC(=O)CN2CCOCC2)sc2c1CCC2 returned PAD4 inh 1, TCR CD3 inh 4, Apaf-1 inh 2, TDP2 inh -5, GSTO1 counter 6 and SIAE inh 2.
For CC(C)C(=O)Nc1nnc(Cc2c[nH]c3ccccc23)s1 the results were PAD4 inh 6, TCR CD3 inh 7, Apaf-1 inh -19, TDP2 inh -4, GSTO1 counter 1 and SIAE inh -1.
C=CCN=c1sc(C(=O)OC)cc(=O)n1CC=C was read as PAD4 inh -4, TCR CD3 inh -2, Apaf-1 inh -3, TDP2 inh 11, GSTO1 counter 0 and SIAE inh -3.
Nc1nc(N)c2cc(Sc3ccc4ccccc4c3)ccc2n1 was read as PAD4 inh -7, TCR CD3 inh -7, Apaf-1 inh 39, TDP2 inh -10, GSTO1 counter 3 and SIAE inh 29*.
For COc1ccc(OC)c(NC(=O)c2cc(S(=O)(=O)NCc3ccco3)ccc2F)c1 the results were PAD4 inh -1, TCR CD3 inh -2, Apaf-1 inh -8, TDP2 inh -8, GSTO1 counter 36* and SIAE inh 0.
For O=C(Cc1cnn(-c2ccccc2)c1)c1ccc(O)c(O)c1O the results were PAD4 inh -7, TCR CD3 inh 10, Apaf-1 inh 19, TDP2 inh -7, GSTO1 counter 50* and SIAE inh -15.
`COc1ccc(C[C@H]2CN3C(=NC[C@@H]3Cc3ccccc3)N2CCNC(=O)CCC2CCCCC2)cc1` gave PAD4 inh 1, TCR CD3 inh -4, Apaf-1 inh 52*, TDP2 inh -11, GSTO1 counter 2 and SIAE inh 2.
For O=C(CSc1nnc(-c2ccccn2)n1Cc1ccco1)c1ccc(Cl)cc1 the results were PAD4 inh -3, TCR CD3 inh 5, Apaf-1 inh 12, TDP2 inh -7, GSTO1 counter 35* and SIAE inh 2.
Oc1ccc2c(c1)C1CCCC1(N1CCOCC1)O2 (stereo not drawn) was read as PAD4 inh 3, TCR CD3 inh 11, Apaf-1 inh 2, TDP2 inh 5, GSTO1 counter 42* and SIAE inh 9.
`COc1ccc(C(c2c(C)[nH][nH]c2=O)c2c(C)[nH][nH]c2=O)cc1Br` gave PAD4 inh -14, TCR CD3 inh -5, Apaf-1 inh 7, TDP2 inh 15, GSTO1 counter 23 and SIAE inh -2.
`O=S(=O)(c1ccccc1)c1ccc(NCc2ccco2)cc1` gave PAD4 inh 2, TCR CD3 inh 6, Apaf-1 inh -8, TDP2 inh -4, GSTO1 counter 6 and SIAE inh 1.
For CCc1ccc(-n2nc3cc(C)c(N)cc3n2)cc1 the results were PAD4 inh -3, TCR CD3 inh -7, Apaf-1 inh 32, TDP2 inh -7, GSTO1 counter 36* and SIAE inh 10.

Screening results (PubChem BioAssay)
